As a reminder, the pIC50 is −log10 of the IC50, conventionally taken in molar units.

We go through one compound from ChEMBL document CHEMBL4706647, “Development and optimization of halogenated vinyl sulfones as Nrf2 activators for the treatment of Parkinson's disease” (Eur J Med Chem, 2021).

For series [1], the system named is Mus musculus. The series can be described thus: Neuroprotective activity in MPTP-induced C57BL/6 mouse model of Parkinson's disease assessed as […] TH-immunoreactive fiber density at 30 mg/kg, po pretreated for 1 day followed by MPTP challenge and subsequent compound dosing for 2 days measured 6 days post-MPTP challenge by immunohistochemistry. The series is classed as functional, organism-based. The conditions noted are these: time 7.0 day. The gist of the method:
(§1)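 Male C57BL/6 mice, 10 weeks old, 23–26 g, n = 10 per group. Dosed 30 mg/kg p.o. for 3 consecutive days in 10% N-methyl-2-pyrrolidone/20% Tween-80 in water. On day 2, MPTP-HCl 20 mg/kg i.p. given four times at 2 h intervals. Coat-hanger (scored 1–5, test done twice) and vertical grid tests run 6 days after MPTP. Brains taken next day for anti-TH immunohistochemistry (1:1000, DAB).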

Series [2] deals with T1, Nuclear factor erythroid 2-related factor 2 (Mus musculus) (UniProt Q60795).
T1 sequence (whole entry): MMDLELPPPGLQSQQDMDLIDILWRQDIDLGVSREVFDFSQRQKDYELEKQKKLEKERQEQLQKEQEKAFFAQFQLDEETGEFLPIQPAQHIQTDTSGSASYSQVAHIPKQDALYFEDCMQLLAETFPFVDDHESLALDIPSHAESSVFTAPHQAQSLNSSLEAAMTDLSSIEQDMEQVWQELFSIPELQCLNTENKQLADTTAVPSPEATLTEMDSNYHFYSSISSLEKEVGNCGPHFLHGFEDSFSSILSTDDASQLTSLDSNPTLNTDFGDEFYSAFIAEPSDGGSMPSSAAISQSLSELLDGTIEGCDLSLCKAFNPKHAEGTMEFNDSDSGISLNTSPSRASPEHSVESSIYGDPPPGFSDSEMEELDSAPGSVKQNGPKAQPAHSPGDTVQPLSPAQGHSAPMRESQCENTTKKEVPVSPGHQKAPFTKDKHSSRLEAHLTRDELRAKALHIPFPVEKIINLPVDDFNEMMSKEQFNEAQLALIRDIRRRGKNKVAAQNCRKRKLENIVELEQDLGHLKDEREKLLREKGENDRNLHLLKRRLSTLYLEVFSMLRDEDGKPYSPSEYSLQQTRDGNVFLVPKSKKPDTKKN
The series can be described thus: Activation of Nrf2 in mouse BV-2 cells assessed as increase in Gclc mRNA expression at 1 uM after 6 hrs by RT-qPCR analysis relative to control. The format is cell-based. Conditions: filed as activator. The gist of the method:
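BV-2 cells exposed to a range of concentrations for 6 h. Ho1, Gclc, Gclm and Sod1 mRNA quantified by RT-qPCR and expressed relative to vehicle-treated control. Mean ± SEM, n = 3; Student's t-test.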

The target in series [3] is T1, Nuclear factor erythroid 2-related factor 2 (Mus musculus). Put plainly: Activation of Nrf2 in mouse BV-2 cells assessed as increase in SOD1 expression at 10 uM after 6 hrs by Western blot analysis relative to control. The series is classed as cell-based. The conditions noted are these: filed as activator. In outline: (§2)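 BV-2 microglia grown in RPMI-1640 with 10% FBS, penicillin-streptomycin and 2 mM L-glutamine at 37 °C, 5% CO2. Cells exposed to a range of concentrations for 6 h, then HO-1, GCLC, GCLM and SOD1 protein measured by Western blot. Band intensity normalized to β-actin and given as fold of vehicle control. Mean ± SEM, n = 3, three separate experiments.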
Background: In western blotting, separated proteins are transferred to a membrane and probed.

For series [4], the system named is BV-2. Put plainly: Antiinflammatory activity in mouse BV-2 cells assessed as inhibition of LPS-induced TNFalpha production preincubated for 6 hrs followed by LPS stimulation and measured after 24 hrs by ELISA. The conditions noted are these: dose 0.02-2 µM, time 30.0 hrs. The format is functional, cell-based. In outline: (§3)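 BV-2 cells seeded in 12-well plates and pretreated 6 h with compound at […]. LPS then added for 24 h. TNF-α and IL-6 released into the medium quantified by ELISA. Mean ± SEM, n = 3, three separate experiments.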

In series [5] the test system is Mus musculus. Put plainly: Neuroprotective activity in MPTP-induced C57BL/6 mouse model of Parkinson's disease assessed as reduction in time to turn at 30 mg/kg, po pretreated for 1 day followed by MPTP challenge and subsequent compound dosing for 2 days measured 6 days post MPTP challenge by vertical grid test. Conditions: time 7.0 day. The series is classed as functional, organism-based. In outline:
as §1

Series [6] can be described thus: Cytotoxicity against mouse BV-2 cells assessed cell viability at 0.3 uM measured after 6 hrs by Ez-cytox reagent based assay relative to control. The conditions noted are these: read-out: Activity. The gist of the method: (§4)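 BV-2 cells (1.0 × 10⁴/well) grown 24 h at 37 °C, 5% CO2, then treated 6 h at […]. Viability expressed as percent of control.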
Series [7] can be described thus: Stability in human plasma assessed as parent compound remaining after 30 mins by LC-MS/MS analysis. The series is classed as ADME, cell-free. Conditions: read-out: Stabilty.
Series [8] can be described thus: Cytotoxicity against mouse BV-2 cells assessed cell viability at 3 uM measured after 6 hrs by Ez-cytox reagent based assay relative to control. The conditions noted are these: read-out: Activity. In outline: as §4
The nature of series [9]: Cytotoxicity against mouse BV-2 cells assessed cell viability at 10 uM measured after 6 hrs by Ez-cytox reagent based assay relative to control. Conditions: read-out: Activity.
The nature of series [10]: Stability in human microsomes assessed as parent compound remaining after 30 mins. The conditions noted are these: read-out: Stabilty. The format is ADME, Microsome.
Series [11] deals with T1, Nuclear factor erythroid 2-related factor 2 (Mus musculus). Put plainly: Activation of Nrf2 in mouse BV-2 cells assessed as increase in GCLC expression at 10 uM after 6 hrs by Western blot analysis relative to control. The format is cell-based. The conditions noted are these: filed as activator. In outline:
as §2

A short description of series [12]: Cytotoxicity against mouse BV-2 cells assessed cell viability at 1 uM measured after 6 hrs by Ez-cytox reagent based assay relative to control. Conditions: read-out: Activity. In outline: as §4
Series [13] has as its system Mus musculus. The series can be described thus: Neuroprotective activity in MPTP-induced C57BL/6 mouse model of Parkinson's disease assessed as reduction in tyrosine hydroxylase-positive cell loss at 30 mg/kg, po pretreated for 1 day followed by MPTP challenge and subsequent compound dosing for 2 days measured 6 days post-MPTP challenge by immunohistochemistry analysis relative to control. The series is classed as functional. The arrangement: scale not given: the % may be the effect or the level left. Conditions: time 7 day. In outline: as §1

In series [14] the test system is BV-2. Put plainly: Inhibition of nitric oxide production in LPS-stimulated mouse BV-2 cells harboring Nrf2 siRNA at 100 nM cotreated with LPS for 24 hrs by griess assay. (In general: The Griess reaction detects nitrite, a stable product of nitric oxide.)
Series [15] deals with Voltage-gated inwardly rectifying potassium channel KCNH2 (Homo sapiens, UniProt Q12809). The series can be described thus: Inhibition of fluorescence tracer red binding to human ERG measured after 4 hrs by fluorescence polarization assay. A general note: Fluorescence polarisation rises when a labelled molecule tumbles more slowly, as on binding a larger partner.
In series [16] the test system is BV-2. Put plainly: Antiinflammatory activity in mouse BV-2 cells assessed as inhibition of LPS-induced IL6 production preincubated for 6 hrs followed by LPS stimulation and measured after 24 hrs by ELISA. Conditions: dose 0.02-2 µM, time 30.0 hrs. The series is classed as functional, cell-based. In outline: as §3
Another series deals with CYP2D6 (Homo sapiens, UniProt P10635). Put plainly: Inhibition of CYP2D6 (unknown origin) assessed as residual activity. The format is ADME.

Each structure is given as a SMILES string. pIC50: −log10 of the molar value. The source made the active and inactive calls. No cut-off for these calls is given here.

Chain of CYP2D6 (P10635 whole entry): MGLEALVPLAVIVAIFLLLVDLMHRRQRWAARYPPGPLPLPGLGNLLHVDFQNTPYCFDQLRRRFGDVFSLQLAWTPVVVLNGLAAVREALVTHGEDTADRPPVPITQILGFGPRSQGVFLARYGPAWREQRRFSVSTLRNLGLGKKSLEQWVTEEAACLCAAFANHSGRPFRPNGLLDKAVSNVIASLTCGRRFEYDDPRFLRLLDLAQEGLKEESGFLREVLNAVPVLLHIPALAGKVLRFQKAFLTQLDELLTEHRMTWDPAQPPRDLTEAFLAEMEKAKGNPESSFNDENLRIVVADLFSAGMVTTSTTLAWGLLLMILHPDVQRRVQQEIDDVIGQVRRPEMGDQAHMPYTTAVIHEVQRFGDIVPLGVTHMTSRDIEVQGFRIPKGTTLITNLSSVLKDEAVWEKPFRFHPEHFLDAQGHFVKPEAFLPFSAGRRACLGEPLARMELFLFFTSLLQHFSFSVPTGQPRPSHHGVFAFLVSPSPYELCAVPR
Chain of Voltage-gated inwardly rectifying potassium channel KCNH2 (Q12809 whole entry): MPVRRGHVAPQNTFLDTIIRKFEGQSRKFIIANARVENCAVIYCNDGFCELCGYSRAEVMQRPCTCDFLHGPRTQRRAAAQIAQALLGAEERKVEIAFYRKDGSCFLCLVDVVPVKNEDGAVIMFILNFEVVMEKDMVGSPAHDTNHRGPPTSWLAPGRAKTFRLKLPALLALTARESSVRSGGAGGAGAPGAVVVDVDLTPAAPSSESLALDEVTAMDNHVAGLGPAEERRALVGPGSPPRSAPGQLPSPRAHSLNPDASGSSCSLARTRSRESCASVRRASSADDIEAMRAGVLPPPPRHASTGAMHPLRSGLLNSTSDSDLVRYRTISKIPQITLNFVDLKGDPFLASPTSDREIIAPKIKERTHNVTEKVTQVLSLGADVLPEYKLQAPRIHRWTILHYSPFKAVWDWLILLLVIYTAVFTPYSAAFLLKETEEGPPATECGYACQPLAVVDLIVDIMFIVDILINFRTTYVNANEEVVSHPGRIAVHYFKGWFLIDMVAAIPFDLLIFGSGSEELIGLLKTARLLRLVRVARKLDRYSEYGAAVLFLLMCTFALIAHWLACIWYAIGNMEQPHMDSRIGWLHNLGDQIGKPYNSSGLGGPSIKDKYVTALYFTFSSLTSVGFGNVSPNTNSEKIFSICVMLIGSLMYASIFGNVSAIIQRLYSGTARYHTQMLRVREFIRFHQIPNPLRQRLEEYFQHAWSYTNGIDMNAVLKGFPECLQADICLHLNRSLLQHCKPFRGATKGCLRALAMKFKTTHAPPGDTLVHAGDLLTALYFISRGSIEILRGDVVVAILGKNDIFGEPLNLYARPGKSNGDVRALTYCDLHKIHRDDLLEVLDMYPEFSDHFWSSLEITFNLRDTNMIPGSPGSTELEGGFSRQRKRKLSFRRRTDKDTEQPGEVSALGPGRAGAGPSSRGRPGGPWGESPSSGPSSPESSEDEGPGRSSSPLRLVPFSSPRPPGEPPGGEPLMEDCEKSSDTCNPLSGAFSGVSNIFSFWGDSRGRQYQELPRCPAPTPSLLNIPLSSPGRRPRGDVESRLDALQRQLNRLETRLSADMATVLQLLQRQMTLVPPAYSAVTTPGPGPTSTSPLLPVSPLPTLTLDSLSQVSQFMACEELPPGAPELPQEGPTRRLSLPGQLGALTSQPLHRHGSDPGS

For `O=S(=O)(/C=C/c1ncccc1Cl)c1ccccc1Cl`, the Activity result with Mus musculus [1] and in the series with Mus musculus [5] was “Active” each time. Besides, the fold change (FC) in [2] is 2.6; in [3], 6.6; in series [11], 8.5. For the same compound, the inhibition result with BV-2 [4] and in the series on BV-2 [16] was “Dose-dependent effect” each time. Also, the viability at 6 h, 0.3 µM in series [6] was 100%. Further, the remaining at 0.5 h was found to be 97% in series [7] and 66% in series [10]. Further, the viability at 6 h, 3 µM in series [8] is 92.4%. Moreover, the viability at 6 h, 10 µM in series [9] was found to be 100%. Besides, in series [12], the viability at 6 h, 1 µM is 98.9%. Moreover, the activity in the series on Mus musculus [13] stood at 65%; on CYP2D6, 88%. Besides, in the series with BV-2 [14], the inhibition result was “inactive”. In [15], this compound gave a negative-log IC50 (pIC50) of 3.96.
